From PubChem BioAssay AID2434 (Vanderbilt High Throughput Screening Facility, 2010)
The source made the active and inactive calls.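 The calls were made as follows: active = an acetylcholine EC50 could be fitted from its dose curve with compound present at 10 µM; inactive = the rest.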

biological target: Muscarinic acetylcholine receptor M1 (Rattus norvegicus) (UniProt P08482); test: leftward shift of ACh curve by M1 PAMs, mechanism study, cell-based, ACh fold-shift, calcium, CHO-K1 (AID 2434); details: CHO-K1 rat M1, Fluo-4 calcium
Sequence (P08482 whole entry, looked up): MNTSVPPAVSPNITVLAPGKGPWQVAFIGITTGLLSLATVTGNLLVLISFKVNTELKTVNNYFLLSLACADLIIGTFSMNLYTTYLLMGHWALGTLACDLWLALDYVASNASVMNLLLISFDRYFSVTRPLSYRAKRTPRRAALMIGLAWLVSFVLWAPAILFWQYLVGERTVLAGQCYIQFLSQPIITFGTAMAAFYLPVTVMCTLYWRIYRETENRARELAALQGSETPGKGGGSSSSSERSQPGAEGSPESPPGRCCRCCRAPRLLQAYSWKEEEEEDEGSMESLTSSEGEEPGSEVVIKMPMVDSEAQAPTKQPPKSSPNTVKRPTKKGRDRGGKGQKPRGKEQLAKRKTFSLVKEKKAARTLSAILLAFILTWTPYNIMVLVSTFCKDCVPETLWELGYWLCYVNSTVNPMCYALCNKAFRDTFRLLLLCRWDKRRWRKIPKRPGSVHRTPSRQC
In short: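 Assay system: Rat M1-expressing CHO-K1 cells, Fluo-4 loaded | Measured by: Fluo-4 calcium signal | Evaluation: Acetylcholine EC50 with compound compared to vehicle, variable-slope fits | Incubation: Dye loading 45–60 min at 37 °C, assay at 25 °C | Buffer or medium: HBSS assay buffer with HEPES and probenecid, pH 7.4 | Probe or stimulus: Eight-point acetylcholine dilution series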

Row | Structure (SMILES) | outcome
1 | Cn1cc(-c2ccc(CN3C(=O)C(=O)c4ccccc43)c(F)c2)cn1 | inactive
2 | Cn1cc(-c2cc(F)c(CN3C(=O)C(=O)c4ccccc43)c(F)c2)cn1 | inactive
3 | Cc1cc(NC(=O)CS(=O)(=O)c2cn(Cc3cc(Br)ccc3F)c3ccccc23)no1 | active
4 | Cc1cc(NC(=O)CS(=O)(=O)c2cn(Cc3cccc(-c4cn[nH]c4)c3)c3cc(F)cc(F)c23)no1 | active
